Assay results published in ChEMBL document CHEMBL5247578, “Effective synthesis of benzimidazoles-imidazo[1,2-a]pyrazine conjugates: A comparative study of mono-and bis-benzimidazoles for antitumor activity” (Eur J Med Chem, 2019).

Tests used:
[1] = tested on: Calf thymus DNA; assay: Binding affinity to calf thymus DNA assessed as intercalation by measuring hypochromic shift at 20 uM by UV-vis spectrophotometric method relative to control; type: nucleic-acid assay; details: Bos taurus
[2] = tested on: HEK293; assay: Cytotoxicity against human HEK293 cells assessed as reduction in cell viability at 0.0000001 M incubated for 48 hrs by MTT colorimetric assay relative to control; type: toxicity, cell-based; details: hek293, 48 h, 0.1 µM, dose 100 nM
[3] = tested on: HEK293; assay: Cytotoxicity against human HEK293 cells assessed as reduction in cell viability at 0.0001 M incubated for 48 hrs by MTT colorimetric assay relative to control; type: toxicity, cell-based; details: hek293, 48 h, 100 µM
[4] = tested on: CAKI-1; assay: Antiproliferative activity against human CAKI-1 cells assessed as cell growth at 0.00000001 M incubated for 48 hrs by SRB assay relative to control; type: functional; details: dose 10 nM, read-out: Activity
Outline: (§1)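 NCI-60 five-dose screen over 10^-4–10^-8 M (10-fold dilutions). Cells grown in RPMI 1640 with 5% FBS and 2 mM L-glutamine, seeded at 5,000–40,000 cells/well and preincubated 24 h. Drug from DMSO stock, 48 h at 37 °C, 5% CO2. Adherent cells TCA-fixed and stained with 0.4% SRB; A515 read. Percent growth = (Ti−Tz)/(C−Tz)×100, or (Ti−Tz)/Tz×100 when Ti<Tz.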

[5] = tested on: ACHN; assay: Antiproliferative activity against human ACHN cells assessed as cell growth at 0.00000001 M incubated for 48 hrs by SRB assay relative to control; type: functional; details: dose 10 nM, read-out: Activity; outline: as §1
[6] = tested on: NCI/ADR-RES; assay: Antiproliferative activity against human NCI/ADR-RES cells assessed as cell growth at 0.00000001 M incubated for 48 hrs by SRB assay relative to control; type: functional; details: dose 10 nM, read-out: Activity
[7] = tested on: HCT-15; assay: Antiproliferative activity against human HCT-15 cells assessed as cell growth at 0.00000001 M incubated for 48 hrs by SRB assay relative to control; type: functional; details: dose 10 nM, read-out: Activity
Outline: (§2)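 NCI-60 five-dose screen (10^-4 to 10^-8 M). Cells grown in RPMI 1640 with 5% FBS and 2 mM L-glutamine, plated at 5,000-40,000 cells/well and preincubated 24 h. Drug given from DMSO stock, then 48 h at 37 °C, 5% CO2. For adherent lines, cells fixed with cold TCA, SRB-stained and read at 515 nm. Percent growth taken against time-zero and untreated control.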

[8] = tested on: PC-3; assay: Antiproliferative activity against human PC-3 cells assessed as cell growth inhibition by measuring lethal concentration incubated for 48 hrs by sulforhodamine B assay; type: functional; details: read-out: LC50 (the source's name)
[9] = tested on: SW-620; assay: Antiproliferative activity against human SW620 cells assessed as cell growth inhibition by measuring lethal concentration incubated for 48 hrs by sulforhodamine B assay; type: functional; details: read-out: LC50 (the source's name)
Outline: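 NCI-60 five-dose screen (10^-4 to 10^-8 M, 10-fold dilutions; DMSO stocks). Cells in RPMI 1640 with 5% FBS and 2 mM L-glutamine, preincubated 24 h, then exposed 48 h at 37 °C, 5% CO2. Fixed with cold TCA, stained with 0.4% SRB, absorbance read at 515 nm. Time-zero plates used as reference. LC50 taken from [(Ti-Tz)/Tz]×100 […].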

[10] = tested on: HOP-62; assay: Antiproliferative activity against human HOP-62 cells assessed as cell growth inhibition by measuring lethal concentration incubated for 48 hrs by sulforhodamine B assay; type: functional; details: read-out: LC50 (the source's name)
[11] = tested on: A549; assay: Growth inhibition against human A549 cells assessed as total growth inhibitory concentration incubated for 48 hrs by sulforhodamine B assay; type: functional
[12] = tested on: M14; assay: Growth inhibition against human M14 cells incubated for 48 hrs by sulforhodamine B assay; type: functional
[13] = tested on: SR; assay: Growth inhibition against human SR cells incubated for 48 hrs by sulforhodamine B assay; type: functional
[14] = tested on: OVCAR-4; assay: Antiproliferative activity against human OVCAR-4 cells assessed as cell growth inhibition by measuring lethal concentration incubated for 48 hrs by sulforhodamine B assay; type: functional; details: read-out: LC50 (the source's name)
[15] = tested on: M14; assay: Antiproliferative activity against human M14 cells assessed as cell growth at 0.0000001 M incubated for 48 hrs by SRB assay relative to control; type: functional; details: dose 100 nM, read-out: Activity
[16] = tested on: SK-MEL-5; assay: Antiproliferative activity against human SK-MEL-5 cells assessed as cell growth at 0.0000001 M incubated for 48 hrs by SRB assay relative to control; type: functional; details: dose 100 nM, read-out: Activity
[17] = tested on: OVCAR-3; assay: Antiproliferative activity against human OVCAR-3 cells assessed as cell growth at 0.0000001 M incubated for 48 hrs by SRB assay relative to control; type: functional; details: dose 100 nM, read-out: Activity
[18] = tested on: 786-0; assay: Antiproliferative activity against human 786-0 cells assessed as cell growth at 0.0000001 M incubated for 48 hrs by SRB assay relative to control; type: functional; details: dose 100 nM, read-out: Activity; outline: as §1
[19] = tested on: RXF 393; assay: Antiproliferative activity against human RXF 393 cells assessed as cell growth at 0.0000001 M incubated for 48 hrs by SRB assay relative to control; type: functional; details: dose 100 nM, read-out: Activity
[20] = tested on: NCI-H460; assay: Antiproliferative activity against human NCI-H460 cells assessed as cell growth at 0.000001 M incubated for 48 hrs by SRB assay relative to control; type: functional; details: read-out: Activity
[21] = tested on: UACC-62; assay: Antiproliferative activity against human UACC-62 cells assessed as cell growth at 0.000001 M incubated for 48 hrs by SRB assay relative to control; type: functional; details: read-out: Activity
[22] = tested on: ACHN; assay: Antiproliferative activity against human ACHN cells assessed as cell growth at 0.000001 M incubated for 48 hrs by SRB assay relative to control; type: functional; details: read-out: Activity; outline: as §1
[23] = tested on: UO-31; assay: Antiproliferative activity against human UO-31 cells assessed as cell growth at 0.000001 M incubated for 48 hrs by SRB assay relative to control; type: functional; details: read-out: Activity
[24] = tested on: DU-145; assay: Antiproliferative activity against human DU-145 cells assessed as cell growth at 0.000001 M incubated for 48 hrs by SRB assay relative to control; type: functional; details: read-out: Activity; outline: as §2
[25] = tested on: BT-549; assay: Antiproliferative activity against human BT-549 cells assessed as cell growth at 0.000001 M incubated for 48 hrs by SRB assay relative to control; type: functional; details: read-out: Activity; outline: as §1
[26] = tested on: NCI-H322M; assay: Antiproliferative activity against human NCI-H322M cells assessed as cell growth at 0.00001 M incubated for 48 hrs by SRB assay relative to control; type: functional; details: read-out: Activity
[27] = tested on: SK-MEL-2; assay: Antiproliferative activity against human SK-MEL-2 cells assessed as cell growth at 0.00001 M incubated for 48 hrs by SRB assay relative to control; type: functional; details: read-out: Activity
[28] = tested on: OVCAR-4; assay: Antiproliferative activity against human OVCAR-4 cells assessed as cell growth at 0.00001 M incubated for 48 hrs by SRB assay relative to control; type: functional; details: read-out: Activity
[29] = tested on: NCI-H23; assay: Antiproliferative activity against human NCI-H23 cells assessed as cell growth at 0.0001 M incubated for 48 hrs by SRB assay relative to control; type: functional; details: read-out: Activity
[30] = tested on: OVCAR-5; assay: Antiproliferative activity against human OVCAR-5 cells assessed as cell growth at 0.0001 M incubated for 48 hrs by SRB assay relative to control; type: functional; details: read-out: Activity
[31] = tested on: BT-549; assay: Antiproliferative activity against human BT-549 cells assessed as cell growth at 0.0001 M incubated for 48 hrs by SRB assay relative to control; type: functional; details: read-out: Activity; outline: as §1

What does the source list for `c1ccc(Cn2cnc3ccc(-c4nc(-c5ccc6c(c5)ncn6C5CCCCC5)cn5ccnc45)cc32)cc1`?
Activity [1]: 15.3%; Activity [2]: 13.6%; Activity [3]: 18.05%; growth at 0.01 µM [4]: 87%; growth at 0.01 µM [5]: 96%; growth at 0.01 µM [6]: 100%; growth at 0.01 µM [7]: 92%; CC50 [8]: > 100 µM; CC50 [9]: > 100 µM; CC50 [10]: > 100 µM; TGI [11]: 4.97 µM; GI50 [12]: 1.45 µM; GI50 [13]: 1.68 µM; CC50 [14]: > 100 µM; growth at 0.1 µM [15]: 91%; growth at 0.1 µM [16]: 106%; growth at 0.1 µM [17]: 100%; growth at 0.1 µM [18]: 86%; growth at 0.1 µM [19]: 105%; growth at 1 µM [20]: 96%; growth at 1 µM [21]: 87%; growth at 1 µM [22]: 87%; growth at 1 µM [23]: 78%; growth at 1 µM [24]: 93%; growth at 1 µM [25]: 62%; growth at 10 µM [26]: 8%; growth at 10 µM [27]: -41%; growth at 10 µM [28]: 1%; growth at 100 µM [29]: -79%; growth at 100 µM [30]: 21%; growth at 100 µM [31]: -68%

`COc1ccc(-c2cn3ccnc3c(-c3ccc4ncn(C5CCCCC5)c4c3)n2)cc1` was tested. Which Activity [1] did it give?
The Activity was 20.8%.

What about the Activity [2] of the same compound?
Its Activity is 14.79%.

And the Activity [3]?
The Activity was 19.05%.

What about the growth at 0.01 µM [4] of the same compound?
The growth at 0.01 µM was 88%.

What about the growth at 0.01 µM [5] of the same compound?
Its growth at 0.01 µM is 93%.

And the growth at 0.01 µM [6]?
Its growth at 0.01 µM is 100%.

And the growth at 0.01 µM [7]?
Its growth at 0.01 µM is 94%.

What about the CC50 [8] of the same compound?
Its CC50 is over 100 µM.

What about the CC50 [9] of the same compound?
Its CC50 is over 100 µM.

What about the CC50 [10] of the same compound?
Its CC50 is over 100 µM.

And the TGI [11]?
Its TGI is over 100 µM.

What about the GI50 [12] of the same compound?
Its GI50 is 0.612 µM.

And the GI50 [13]?
The GI50 was 0.89 µM.

What about the CC50 [14] of the same compound?
The CC50 was over 100 µM.

What about the growth at 0.1 µM [15] of the same compound?
The growth at 0.1 µM was 95%.

And the growth at 0.1 µM [16]?
Its growth at 0.1 µM is 100%.

What about the growth at 0.1 µM [17] of the same compound?
The growth at 0.1 µM was 99%.

What about the growth at 0.1 µM [18] of the same compound?
Its growth at 0.1 µM is 93%.

What about the growth at 0.1 µM [19] of the same compound?
Its growth at 0.1 µM is 104%.

What about the growth at 1 µM [20] of the same compound?
The growth at 1 µM was 35%.

And the growth at 1 µM [21]?
The growth at 1 µM was 27%.

What about the growth at 1 µM [22] of the same compound?
Its growth at 1 µM is 40%.

What about the growth at 1 µM [23] of the same compound?
Its growth at 1 µM is 55%.

What about the growth at 1 µM [24] of the same compound?
The growth at 1 µM was 51%.

What about the growth at 1 µM [25] of the same compound?
The growth at 1 µM was 26%.

And the growth at 10 µM [26]?
The growth at 10 µM was 53%.

What about the growth at 10 µM [27] of the same compound?
The growth at 10 µM was 21%.

And the growth at 10 µM [28]?
The growth at 10 µM was 35%.

And the growth at 100 µM [29]?
The growth at 100 µM was 22%.

What about the growth at 100 µM [30] of the same compound?
The growth at 100 µM was 56%.

And the growth at 100 µM [31]?
The growth at 100 µM was -6%.
